# High-throughput results (PubChem BioAssay)
# EBI2 block: blocks human EBI2 receptor beta-arrestin signaling; AID 651636; actives 0.81% (n = 360,000); P32249; inhibition, % at 5 µM; EBI2 beta-arrestin recruitment, luminescence, 7a,25-OHC stimulated; in the data active means inhibition above about 38%;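 further: enzyme fragment complementation signal reports receptor beta-arrestin coupling in cells; 0% = agonist plus DMSO wells and 100% = wells without agonist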
# Target sequence (P32249 whole entry, looked up, the tested form may be a part): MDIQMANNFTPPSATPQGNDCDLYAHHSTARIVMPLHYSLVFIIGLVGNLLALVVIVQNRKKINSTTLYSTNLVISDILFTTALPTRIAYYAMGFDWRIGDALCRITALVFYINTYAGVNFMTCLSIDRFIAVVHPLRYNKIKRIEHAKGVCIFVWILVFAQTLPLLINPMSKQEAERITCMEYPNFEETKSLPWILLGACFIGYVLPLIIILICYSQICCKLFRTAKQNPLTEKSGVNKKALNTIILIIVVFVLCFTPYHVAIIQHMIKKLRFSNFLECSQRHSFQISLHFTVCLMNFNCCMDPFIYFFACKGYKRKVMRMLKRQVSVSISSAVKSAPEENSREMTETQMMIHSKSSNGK
# CXCR6 block: inhibitors of human CXCR6 receptor; AID 602244; actives 0.36% (n = 360,000); inhibition, % at 20 µM; CHO-K1 PathHunter CXCR6 beta-arrestin, luminescence; O00574; in the data active means inhibition above about 34%, passing the limit was not always enough;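 further: antagonist mode with CXCL16 agonist at 10 nM final; 0% = 10 nM CXCL16 with DMSO and 100% = unstimulated wells without agonist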
# CCR6 antag: antagonists of human CCR6 receptor. CHO-K1 CCR6 PathHunter beta-arrestin, luminescence, CCL20-stimulated. actives 0.49% (n = 340,000). AID 493098. inhibition, % at 20 µM;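 active means compounds whose inhibition of the agonist-driven luminescence signal at 20 µM reaches about 50%, limit read from the data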;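 further: cells stimulated with CCL20 at 14 nM final; plate controls were DMSO with CCL20 for no effect and DMSO without agonist for full effect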
# Target sequence (P51684 whole entry, looked up): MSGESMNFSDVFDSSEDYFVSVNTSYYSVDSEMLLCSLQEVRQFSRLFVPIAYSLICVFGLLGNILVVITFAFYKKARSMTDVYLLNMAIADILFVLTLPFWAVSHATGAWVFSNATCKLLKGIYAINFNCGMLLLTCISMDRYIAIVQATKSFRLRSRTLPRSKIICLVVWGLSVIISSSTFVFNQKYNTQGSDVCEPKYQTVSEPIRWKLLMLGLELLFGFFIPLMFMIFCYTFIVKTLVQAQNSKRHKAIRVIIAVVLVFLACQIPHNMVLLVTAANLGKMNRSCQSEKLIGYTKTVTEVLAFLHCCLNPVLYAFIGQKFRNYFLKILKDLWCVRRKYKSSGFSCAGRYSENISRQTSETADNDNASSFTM
# APJ agonist: activates the human apelin receptor APJ. CHO-K1 APJ PathHunter beta-arrestin, luminescence; 0% DMSO wells, 100% apelin. activation, % at 20 µM. actives 0.11% (n = 330,000). AID 2520. P35414;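 active means activation more than six SD over the plate average, tested at 20 µM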;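 further: 0% = DMSO alone and 100% = apelin-13 at 10 nM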
#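 Assay system – PathHunter CHO-K1 APJ (AGTRL-1) beta-arrestin reporter cells · Compound – one dose, 20 µM compound, 1% DMSO · Timing – compound 90 min 25 °C, reagent 1 h · Measured by – luminescence from split beta-galactosidase complementation, Galacton Star/Emerald II substrate · Measure – beta-arrestin recruitment to APJ as agonist activity, luminescent signal · Benchmarks – DMSO vs Apelin-13 10 nM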
# APJ antagonist: APJ receptor antagonism. P35414. CHO-K1 APJ beta-arrestin complementation, luminescence. inhibition, % at 20 µM. actives 0.32% (n = 330,000). AID 2521;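 active means inhibition above about 40% at 20 µM, limit read from the data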;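 further: cells challenged with 10 nM apelin-13 agonist together with compound; plate controls were apelin-13 plus DMSO wells for no effect and DMSO wells lacking apelin-13 for full effect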
# EBI2 antag conf: confirmation of human EBI2 receptor antagonists; shares compounds with EBI2 block; EBI2 beta-arrestin luminescence, 7a,25-OHC antagonism; inhibition, % at 5 µM; actives 29% (n = 2,400); AID 651997;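 active means inhibition of at least 50%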
# EBI2 agonist: EBI2 agonism counter-screen; shares compounds with EBI2 block; 2,400 tested, under 10 active; activation, % at 5 µM; EBI2-expressing cells, agonist mode, luminescence, 60 min; 0% vehicle, 100% 7α,25-dihydroxycholesterol control;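 active means activation of at least 50%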
# bGal cs: beta-galactosidase inhibition counter-screen. inhibition, % at 5 µM. actives 1% (n = 2,400). shares compounds with EBI2 block. AID 652176. purified beta-galactosidase, luminescent Galacton Star, 15 min;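 active means replicate-average signal at least 3 plate SD below neutral wells, shown as high inhibition, flagging enzyme-inhibiting false positives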;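 further: 0% = DMSO wells with enzyme and 100% = wells lacking enzyme; higher means stronger loss of beta-gal luminescence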
# * hit, by the source's call; · = not tested or not shown. This is a sample that favours compounds with a hit; in the whole collection about 1.5% have one here.
SMILES,EBI2 block,CXCR6 block,CCR6 antag,APJ agonist,APJ antagonist,EBI2 antag conf,EBI2 agonist,bGal cs
Cc1cccc(N2CCN(C(=O)c3ccc4ncsc4c3)CC2)c1C,74.2*,-3.3,5.5,·,·,65.0*,-0.2,-12.8
Cc1[nH]c2c(Cl)cccc2c(=O)c1CN1CCCCCC1,-3.1,2.7,6.5,-3.3,-7.1,·,·,·
COc1ccc([C@H]2CC(=O)C=C(/C=C/c3ccc(C(F)(F)F)cc3)C2)cc1,65.1*,6.1,-9.4,-4.1,8.0,33.1,0.2,8.6
COc1ccc(-n2ncc(C(=O)N3CCN(c4ccc(F)cc4)CC3)c2C)cc1,-5.4,-9.0,8.5,-3.1,-5.8,·,·,·
COCCCn1cc(CN2CC(N3CCN(Cc4cccc(C)c4)CC3)CS2(=O)=O)nn1 (stereo not given),-8.9,12.6,·,·,·,·,·,·
Cc1cccc(Oc2ncnc3oc(-c4ccccc4)cc23)c1C,66.5*,-9.2,-6.8,-0.5,-1.2,46.6,1.0,9.5
Cc1ccc2nc(SCC(=O)N3CCCc4ccccc43)nc(=O)n2c1,6.7,0.6,-2.3,·,·,·,·,·
CC1(C(=O)NCc2ccccc2)CCC(=O)N1CCCn1ccnc1 (stereo not given),3.2,0.0,·,·,·,·,·,·
COCCCNC(=O)C[C@H]1C[C@H](C(=O)N2CCOCC2)[C@@]2(C)c3[nH]c4cc(CCC(=O)N(C)C)ccc4c3CCN2C1=O,-2.8,-1.0,18.4,·,·,·,·,·
O=C(/C=C/c1ccc(Cl)cc1)Nc1ccc(N2CCCCC2)cc1,44.0*,2.7,4.6,-0.2,-5.1,9.6,-1.0,-2.3
Cc1ccc(Cn2c(=O)n(Cc3ccco3)c(=O)c3ccccc32)cc1,69.0*,8.7,28.7,-4.0,-21.9,26.1,0.9,8.7
O=c1cc(CSc2ccc(Cl)cc2)nc(-c2ccccc2)[nH]1,-5.3,-9.4,3.4,-1.2,-3.8,·,·,·
CC(=O)OCC1OC(n2cc(F)c(=O)[nH]c2=O)C(OC(C)=O)C1OC(C)=O (stereo not given),-11.3,-4.7,13.8,-3.7,5.8,·,·,·
COc1ccccc1N1CCN(C(=O)c2oc3cc(C)c(C)cc3c2C)CC1,59.4*,-3.8,12.4,·,·,31.8,0.5,8.3
O=C1NC[C@H](CCCCN2C[C@H](Cc3ccc(O)cc3)N(Cc3ccccc3)C(=O)C2=O)N(CCc2ccccc2)C1=O,-3.6,-8.1,·,·,·,·,·,·
O=[N+]([O-])c1ccccc1CNCCCCCO,-7.1,-2.0,4.8,-0.1,1.0,·,·,·
Cc1ccc(/C=N/NC(=O)Cc2cccn2C)cc1,45.9*,-7.8,9.8,0.0,0.1,32.2,-1.3,-12.3
COc1ccc([C@H]2CC(=O)C=C(c3ccc(OC(F)(F)F)cc3)C2)cc1,67.8*,1.8,13.6,-2.2,14.9,40.4,-1.2,-8.6
COc1ccc(OCc2nc(C#N)c(N3CCN(c4ccc(OC)cc4)CC3)o2)cc1,43.6*,6.3,17.2,-2.9,14.0,42.6,0.1,-0.4
O=C(CSc1ccc(Cl)cc1)N1CCN(c2c(Cl)cccc2[N+](=O)[O-])CC1,94.0*,16.7,-5.1,-2.9,11.7,86.4*,1.3,4.0
C[C@@H](C(=O)Nc1ccc2ccccc2c1)[C@@H]1C[C@@]1(C)[C@@H](NC(=O)c1cnccn1)c1ccccc1,74.6*,6.9,17.3,-6.1,8.9,42.2,-1.6,-13.4
COc1cccc(C(C(=O)NC2CCCCC2)N(C(=O)c2cccs2)c2ccc3c(c2)OCO3)c1 (stereo not given),48.4*,3.9,18.7,-5.2,11.1,27.3,-2.3,-8.1
OC(COc1ccc(Cl)cc1)CN1CCC(Cc2ccccc2)CC1 (stereo not given),59.9*,-0.8,14.7,-0.6,9.3,34.6,-1.5,-9.7
CCOC(=O)c1c(C)[nH]c(C(=O)OCC(=O)NCc2ccco2)c1C,-4.6,-0.8,·,·,·,·,·,·
CC(NCCS(=O)(=O)c1ccc(Cl)cc1)c1cccc(Cl)c1 (stereo not given),73.5*,3.6,11.2,1.6,19.7,38.2,0.5,4.0
SMILES,EBI2 block,CXCR6 block,CCR6 antag,APJ agonist,APJ antagonist,EBI2 antag conf,EBI2 agonist,bGal cs
OC[C@@H]1CN(Cc2ccc(-c3ccccc3)cc2)C[C@H](n2cnc3c(NC4CC4)ncnc32)O1,65.3*,-4.0,·,·,·,64.7*,-1.6,-11.2
CSc1ccc(NC(=O)N2CCC(C(=O)c3ccc(F)cc3)CC2)cc1,63.8*,-5.4,9.3,-3.0,2.3,54.7*,1.3,-2.2
Cc1ccc(OCC(O)CN2CCN(CC(O)COc3ccc(C)cc3)CC2)cc1 (stereo not given),45.0*,1.3,4.4,-3.2,12.1,21.2,0.0,4.2
Cc1cccc(OCC(=O)N2CCN(C(=O)COc3ccc(Cl)cc3)CC2)c1,84.4*,-7.2,3.3,-3.1,-0.1,50.3*,-1.4,-14.9
Cc1cc(C(=O)N2CCC2(C)C(=O)NCc2cccc3ccccc23)nn1C (stereo not given),-7.9,0.4,·,·,·,·,·,·
CC(=O)N1CCOc2ccc(S(=O)(=O)N3CCC(C(=O)NCc4ccc(Cl)cc4)CC3)cc21,89.7*,-5.9,·,·,·,80.1*,1.8,1.2
COCCCn1c(=O)/c(=C\c2ccccc2OC(F)F)s/c1=C(/C#N)C(=O)NC(C)C,60.0*,11.2,2.0,0.2,0.4,50.6*,0.4,-0.3
O=C(COc1ccc2c(-c3ccccc3)cc(=O)oc2c1)N1C[C@H]2C[C@@H](C1)c1cccc(=O)n1C2,1.0,4.0,·,·,·,·,·,·
O=C(c1ccc(-c2ccccc2)cc1)N1CCN(c2ncccn2)CC1,49.5*,2.1,-10.4,-7.3,0.3,33.0,-0.1,1.9
CCOC(=O)/C(C#N)=N/Nc1c(C)n(C)n(-c2ccccc2)c1=O,7.9,11.1,17.2,-1.3,12.8,·,·,·
CN(CC(=O)O)c1ccc(C(F)(F)F)cc1[N+](=O)[O-],-0.4,2.2,7.8,-4.7,-5.5,·,·,·
NC(=O)CSc1nnc(-c2ccc(O)cc2)n1Cc1ccco1,-8.9,-3.4,-0.9,4.6,0.4,·,·,·
CC(C)CNc1ncnc2c1ncn2[C@H]1CN(Cc2ccc(-c3ccccc3)cc2)C[C@@H](CO)O1,-5.3,-5.4,·,·,·,·,·,·
CN1CCN(C(=O)/C=C\c2ccc(Cl)cc2)CC1,88.5*,4.5,-7.1,-3.3,-4.4,66.2*,1.8,3.5
N#Cc1ccccc1C[C@H](N)C(=O)NC[C@H]1O[C@@H](n2cnc3c(N)ncnc32)[C@H](O)[C@@H]1O,-0.6,-11.7,·,·,·,·,·,·
Cc1[nH]c(-c2ccc(F)cc2)cc1C(=O)N1CCN(c2ccc(Cl)cc2)CC1,72.5*,-16.4,-4.2,0.9,0.4,46.8,0.0,-5.5
